# According to ChEMBL document CHEMBL3124843, “Synthesis, cytostatic, antimicrobial, and anti-HCV activity of 6-substituted 7-(het)aryl-7-deazapurine ribonucleosides” (J Med Chem, 2014):
# Activity calls are given as the source filed them. The rule behind the calls is not given here.
# Columns and labels:
# [1] = Cytotoxicity against human HuH7 cells infected with Hepatitis C virus subtype 2a; format: cell-based, Huh-7
# Hepatitis C virus [2] = assay: Antiviral activity against Hepatitis C virus subtype 2a infected in human HuH7 cells; format: functional, organism-based, Hepacivirus hominis; conditions: genotype 2a, Huh-7
# [3] = Cytotoxicity against human HuH7 cells infected with Hepatitis C virus subtype 1b; format: cell-based, Huh-7
# Hepatitis C virus [4] = assay: Antiviral activity against Hepatitis C virus subtype 1b infected in human HuH7 cells; format: functional, organism-based, Hepacivirus hominis; conditions: genotype 1b, Huh-7
# Candida tropicalis = assay: Antifungal activity against Candida tropicalis after 48 hrs; format: functional, organism-based
# Pichia kudriavzevii = assay: Antifungal activity against Candida crusei after 48 hrs; format: functional, organism-based
# Candida parapsilosis = assay: Antifungal activity against Candida parapsilosis after 48 hrs; format: functional, organism-based
# Candida albicans = assay: Antifungal activity against Candida albicans after 48 hrs; format: functional, organism-based
# Pseudomonas aeruginosa [5] = assay: Antibacterial activity against multi-resistant Pseudomonas aeruginosa A/16575 after 24 hrs; format: functional, organism-based
# Escherichia coli [6] = assay: Antibacterial activity against multi-resistant Escherichia coli C/16702 after 24 hrs; format: functional, organism-based
# [7] = system: Staphylococcus haemolyticus; assay: Antibacterial activity against methicillin-resistant Staphylococcus haemolyticus A/16568 after 24 hrs; format: functional, organism-based
# Staphylococcus aureus [8] = assay: Antibacterial activity against methicillin-resistant Staphylococcus aureus MRSA 4591 after 24 hrs; format: functional, organism-based
# Pseudomonas aeruginosa [9] = assay: Antibacterial activity against Pseudomonas aeruginosa CCM 3955 after 24 hrs; format: functional, organism-based
# Escherichia coli [10] = assay: Antibacterial activity against Escherichia coli CCM 3954 after 24 hrs; format: functional, organism-based
# Staphylococcus aureus [11] = assay: Antibacterial activity against Staphylococcus aureus CCM 3953 after 24 hrs; format: functional, organism-based
# Enterococcus faecalis = assay: Antibacterial activity against Enterococcus faecalis CCM 4224 after 24 hrs; format: functional, organism-based
# [12] = Antiproliferative activity against human HeLaS3 cells after 72 hrs by XTT assay; format: functional, cell-based; conditions: HeLa S3, 72 h
# In short: (§1)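 Antiproliferative test on HL-60 promyelocytic leukemia and HeLa S3 cervical carcinoma cells growing in liquid suspension.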
# HL-60 = assay: Antiproliferative activity against human HL60 cells after 72 hrs by XTT assay; format: functional, cell-based; conditions: HL-60, 72 h; in short: as §1
# HepG2 = assay: Antiproliferative activity against human HepG2 cells after 72 hrs by XTT assay; format: functional, cell-based; conditions: HepG2, 72 h
# MRC5 = assay: Cytostatic activity against human MRC5 cells after 72 hrs by MTT assay; format: ADME, cell-based; conditions: MRC5, 72 h
# In short: (§2)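 IC50 is the concentration that cuts cell growth by 50%, read by quantitative metabolic MTT staining after a 3-day treatment. The resistant sublines were made by raising the concentration of the cytotoxic drug step by step. CEM-DNR-bulk (daunorubicin-selected) stably overexpresses mrp-1. K562-TAX (paclitaxel-selected) expresses only mdr-1. HCT116p53−/− carries null p53 alleles. BJ and MRC-5 are nonmalignant fibroblasts.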
# BJ = assay: Cytostatic activity against human BJ cells after 72 hrs by MTT assay; format: ADME, cell-based; in short: as §2
# HCT-116 [13] = assay: Cytostatic activity against p53-deficient human HCT116 cells after 72 hrs by MTT assay; format: functional, cell-based; conditions: HCT-116, 72 h; in short: as §2
# HCT-116 [14] = assay: Cytostatic activity against human HCT116 cells after 72 hrs by MTT assay; format: functional, cell-based; conditions: HCT-116, 72 h; in short: as §2
# A549 = assay: Cytostatic activity against human A549 cells after 72 hrs by MTT assay; format: functional, cell-based; conditions: A549, 72 h; in short: as §2
# K562 [15] = assay: Cytostatic activity against paclitaxel-resistant human K562 cells after 72 hrs by MTT assay; format: functional, cell-based; conditions: K562, 72 h; in short: as §2
# K562 [16] = assay: Cytostatic activity against human K562 cells after 72 hrs by MTT assay; format: functional, cell-based; conditions: K562, 72 h; in short: as §2
# [17] = Cytostatic activity against human CEM-DNR-bulk cells after 72 hrs by MTT assay; format: functional, cell-based; in short: as §2
# CCRF-CEM = assay: Cytostatic activity against human CCRF-CEM cells after 72 hrs by MTT assay; format: functional, cell-based; in short: as §2
SMILES,CC50 [3] [µM],EC50 (Hepatitis C virus [4]) [µM],Activity (Candida tropicalis),Activity (Pichia kudriavzevii),Activity (Candida parapsilosis),Activity (Candida albicans),Activity (Pseudomonas aeruginosa [5]),Activity (Escherichia coli [6]),Activity [7],Activity (Staphylococcus aureus [8]),Activity (Pseudomonas aeruginosa [9]),Activity (Escherichia coli [10]),Activity (Staphylococcus aureus [11]),Activity (Enterococcus faecalis),IC50 [12] [µM],IC50 (MRC5) [µM],IC50 (BJ) [µM],IC50 (HCT-116 [13]) [µM],IC50 (HCT-116 [14]) [µM],IC50 (A549) [µM],further results
CNc1ncnc2c1c(-c1ccsc1)cn2[C@@H]1O[C@H](CO)[C@@H](O)[C@H]1O,> 44,> 44,inactive,inactive,inactive,inactive,inactive,inactive,inactive,inactive,inactive,inactive,inactive,inactive,> 20,> 100,> 100,> 20,> 20,> 20,CC50 [1]: > 44 µM; EC50 (Hepatitis C virus [2]): > 44 µM; IC50 (HL-60): > 20 µM; IC50 (HepG2): > 20 µM; IC50 (K562 [15]): > 20 µM; IC50 (K562 [16]): > 20 µM; IC50 [17]: > 20 µM; IC50 (CCRF-CEM): > 20 µM
COc1nc(N)nc2c1c(-c1ccccc1)cn2[C@@H]1O[C@H](CO)[C@@H](O)[C@H]1O,> 44,> 44,inactive,inactive,inactive,inactive,inactive,inactive,inactive,inactive,inactive,inactive,inactive,inactive,> 20,> 100,> 100,> 20,> 20,> 20,CC50 [1]: > 44 µM; EC50 (Hepatitis C virus [2]): > 44 µM; IC50 (HL-60): > 20 µM; IC50 (HepG2): > 20 µM; IC50 (K562 [15]): > 20 µM; IC50 (K562 [16]): > 20 µM; IC50 [17]: > 20 µM; IC50 (CCRF-CEM): > 20 µM
C#Cc1cn([C@@H]2O[C@H](CO)[C@@H](O)[C@H]2O)c2ncnc(NC)c12,> 44,0.35,inactive,inactive,inactive,inactive,inactive,inactive,inactive,inactive,inactive,inactive,inactive,inactive,> 20,> 100,86,> 20,> 20,> 20,CC50 [1]: > 44 µM; EC50 (Hepatitis C virus [2]): > 44 µM; IC50 (HL-60): 9.06 µM; IC50 (HepG2): > 15 µM; IC50 (K562 [15]): 1.38 µM; IC50 (K562 [16]): > 20 µM; IC50 [17]: 18.5 µM; IC50 (CCRF-CEM): > 20 µM
Nc1nc2c(c(-c3cc4ccccc4o3)cn2[C@@H]2O[C@H](CO)[C@@H](O)[C@H]2O)c(=O)[nH]1,> 44,> 44,inactive,inactive,inactive,inactive,inactive,inactive,inactive,inactive,inactive,inactive,inactive,inactive,> 20,> 100,> 100,> 100,> 100,> 100,CC50 [1]: > 44 µM; EC50 (Hepatitis C virus [2]): > 44 µM; IC50 (HL-60): > 20 µM; IC50 (HepG2): > 20 µM; IC50 (K562 [15]): > 20 µM; IC50 (K562 [16]): > 20 µM; IC50 [17]: > 20 µM; IC50 (CCRF-CEM): > 20 µM
Cc1nc(N)c2c(-c3ccoc3)cn([C@@H]3O[C@H](CO)[C@@H](O)[C@H]3O)c2n1,> 44,> 44,inactive,inactive,inactive,inactive,inactive,inactive,inactive,inactive,inactive,inactive,inactive,inactive,> 20,> 100,> 100,> 20,> 20,> 20,CC50 [1]: > 44 µM; EC50 (Hepatitis C virus [2]): > 44 µM; IC50 (HL-60): > 20 µM; IC50 (HepG2): > 20 µM; IC50 (K562 [15]): > 20 µM; IC50 (K562 [16]): > 20 µM; IC50 [17]: > 20 µM; IC50 (CCRF-CEM): > 100 µM
CN(C)c1ncnc2c1c(-c1cccs1)cn2[C@@H]1O[C@H](CO)[C@@H](O)[C@H]1O,> 44,16.8,inactive,inactive,inactive,inactive,inactive,inactive,inactive,inactive,inactive,inactive,inactive,inactive,> 20,> 100,> 100,> 20,> 20,> 20,CC50 [1]: > 44 µM; EC50 (Hepatitis C virus [2]): > 44 µM; IC50 (HL-60): 11.8 µM; IC50 (HepG2): > 20 µM; IC50 (K562 [15]): > 20 µM; IC50 (K562 [16]): > 20 µM; IC50 [17]: > 20 µM; IC50 (CCRF-CEM): > 20 µM
C#Cc1cn([C@@H]2O[C@H](CO)[C@@H](O)[C@H]2O)c2nc(N)nc(OC)c12,> 44,> 44,inactive,inactive,inactive,inactive,inactive,inactive,inactive,inactive,inactive,inactive,inactive,inactive,> 20,> 100,> 100,> 20,> 20,> 100,CC50 [1]: > 44 µM; EC50 (Hepatitis C virus [2]): > 44 µM; IC50 (HL-60): > 20 µM; IC50 (HepG2): > 20 µM; IC50 (K562 [15]): > 20 µM; IC50 (K562 [16]): > 20 µM; IC50 [17]: > 20 µM; IC50 (CCRF-CEM): > 100 µM
Nc1ncnc2c1c(-c1ccco1)cn2[C@@H]1O[C@H](CO)[C@@H](O)[C@H]1O,> 44,> 44,inactive,inactive,inactive,inactive,inactive,inactive,inactive,inactive,inactive,inactive,inactive,inactive,0.05,36.5,18.3,0.17,0.03,0.03,CC50 [1]: > 44 µM; EC50 (Hepatitis C virus [2]): > 44 µM; IC50 (K562 [15]): 0.05 µM; IC50 (K562 [16]): 0.04 µM; IC50 [17]: 0.21 µM; IC50 (CCRF-CEM): 0.04 µM
Nc1nc(N)c2c(-c3ccoc3)cn([C@@H]3O[C@H](CO)[C@@H](O)[C@H]3O)c2n1,> 44,21.3,inactive,inactive,inactive,inactive,inactive,inactive,inactive,inactive,inactive,inactive,inactive,inactive,> 20,> 100,> 100,> 20,> 20,> 20,IC50 (HL-60): > 20 µM; IC50 (HepG2): > 20 µM; IC50 (K562 [15]): > 20 µM; IC50 (K562 [16]): > 20 µM; IC50 [17]: > 20 µM; IC50 (CCRF-CEM): > 20 µM
